Assay results reported in ChEMBL document CHEMBL1124801, “Novel 3-hydroxy-2(1H)-pyridinones. Synthesis, iron(III)-chelating properties, and biological activity” (J Med Chem, 1990).

Legend:
Format in all cases: physicochemical
[1] = Distribution coefficient and iron(III) complex was measured at an aqueous phase buffered at pH 7.4 and octanol; details: octanol/water
In short: (§1)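 Spectrophotometric partition: ligands at about 0.1 mM in 20 mM Tris-HCl pH 7.4 shaken overnight with octan-1-ol at 25 °C. Octanol volume chosen to lower aqueous absorbance by 30–70%; three preparations used. Aqueous spectra read at 250–350 nm for free ligands and 350–600 for iron(III) complexes, the complexes formed with over 10-fold ligand excess over iron(III).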

[2] = Distribution coefficient was measured at an aqueous phase buffered at pH 7.4 and octanol; details: octanol/water; in short: as §1
[3] = pKa values were measured by spectrophotometric method
[4] = pKa values was measured by spectrophotometric method

## Cn1cccc(O)c1=O
[1]
  Distribution coefficient: 0.12
[2]
  Distribution coefficient: 0.6

## CCCCn1cccc(O)c1=O
[1]
  Distribution coefficient: > 1000
[2]
  Distribution coefficient: 16

## CCn1cccc(O)c1=O
[1]
  Distribution coefficient: 1.67
[2]
  Distribution coefficient: 1.57
[3]
  pKa: 8.99

## CCCCNC(=O)Cn1cccc(O)c1=O
[1]
  Distribution coefficient: 3.74
[2]
  Distribution coefficient: 2.12

## CCCNC(=O)Cn1cccc(O)c1=O
[1]
  Distribution coefficient: 0.35
[2]
  Distribution coefficient: 0.57
[4]
  pKa: 8.75

## CCCn1cccc(O)c1=O
[1]
  Distribution coefficient: 24.6
[2]
  Distribution coefficient: 4.92

## O=C(Cn1cccc(O)c1=O)NCCN(CCNC(=O)Cn1cccc(O)c1=O)CCNC(=O)Cn1cccc(O)c1=O
[1]
  Distribution coefficient: 0.008
[2]
  Distribution coefficient: 0.025
[4]
  pKa: 8.7

## CNC(=O)Cn1cccc(O)c1=O
[1]
  Distribution coefficient: 0.001
[2]
  Distribution coefficient: 0.07

## CC(C)n1cccc(O)c1=O
[1]
  Distribution coefficient: 234
[2]
  Distribution coefficient: 6.17

## CCNC(=O)Cn1cccc(O)c1=O
[1]
  Distribution coefficient: 0.035
[2]
  Distribution coefficient: 0.18

## CC(=O)N(O)CCCCCNC(=O)CCC(=O)N(O)CCCCCNC(=O)CCC(=O)N(O)CCCCCN [DEFEROXAMINE]
[1]
  Distribution coefficient: 0.03
[2]
  Distribution coefficient: 0.07

## CC(C)NC(=O)Cn1cccc(O)c1=O
[1]
  Distribution coefficient: 0.11
[2]
  Distribution coefficient: 0.46
